Legend:
[1] = target: 11-beta-hydroxysteroid dehydrogenase 1 (Mus musculus) (UniProt P50172); assay: Inhibition of mouse 11beta-HSD1 expressed in HEK293 cell microsomes assessed as inhibition of [3H]cortisone conversion to [3H]cortisol at 1 uM by scintillation proximity assay; settings: Microsome
In short: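 Primary single-concentration screen in the SPA. Mouse 11β-HSD1 HEK-293 stable-transfectant microsomes are incubated with NADPH and [3H]cortisone, and [3H]cortisol is captured by antibody-coupled protein A SPA beads. Inhibitory ratio is the average of two determinations, with deviation from the average of 10% of the average value.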

[2] = target: T1, 11-beta-hydroxysteroid dehydrogenase type 2 (Homo sapiens, UniProt P80365); assay: Inhibition of human 11beta-HSD2
T1 sequence (P80365 whole entry): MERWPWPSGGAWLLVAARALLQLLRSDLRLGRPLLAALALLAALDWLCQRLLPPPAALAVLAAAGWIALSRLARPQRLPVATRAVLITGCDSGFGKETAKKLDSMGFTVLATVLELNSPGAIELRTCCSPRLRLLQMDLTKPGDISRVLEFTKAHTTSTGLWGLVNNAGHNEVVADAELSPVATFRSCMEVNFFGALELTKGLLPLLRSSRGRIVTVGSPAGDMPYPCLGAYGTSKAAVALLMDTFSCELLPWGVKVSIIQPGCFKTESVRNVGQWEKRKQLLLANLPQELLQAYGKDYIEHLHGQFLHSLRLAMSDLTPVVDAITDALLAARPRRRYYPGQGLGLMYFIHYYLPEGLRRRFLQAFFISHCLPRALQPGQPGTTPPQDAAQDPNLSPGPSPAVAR

[3] = species: Homo sapiens; assay: selectivity ratio of IC50 for human 11beta-HSD2 to IC50 for human 11beta-HSD1
In short: (§1)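 Ratio of 11β-HSD2 IC50 to 11β-HSD1 IC50 for the same species (mouse or human). Both IC50s come from microsome-based scintillation proximity assays, averaged over at least two independent experiments with at least duplicate wells per concentration. Only compounds exceeding 50% inhibition in the primary screen were evaluated.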

[4] = target: T2, 11-beta-hydroxysteroid dehydrogenase 1 (Homo sapiens, UniProt P28845); assay: Inhibition of human 11beta-HSD1 expressed in HEK293 cell microsomes assessed as inhibition of [3H]cortisone conversion to [3H]cortisol by scintillation proximity assay; set-up: species or system Microsome
In short: (§2)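 Enzyme source: microsomal fraction from HEK-293 cells stably transfected with 11β-HSD1 (human or mouse), incubated with NADPH and [3H]cortisone. The [3H]cortisol product is captured by a monoclonal antibody on protein A-coated SPA beads. IC50 is averaged over at least two independent experiments, at least duplicate per concentration.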

[5] = target: 11-beta-hydroxysteroid dehydrogenase 1 (Mus musculus, UniProt P50172); assay: Inhibition of mouse 11beta-HSD1 expressed in HEK293 cell microsomes assessed as inhibition of [3H]cortisone conversion to [3H]cortisol by scintillation proximity assay; set-up: species or system Microsome; in short: as §2
[6] = target: T3, 11-beta-hydroxysteroid dehydrogenase type 2 (Mus musculus, UniProt P51661); assay: Inhibition of mouse 11beta-HSD2
T3 sequence (P51661 whole entry): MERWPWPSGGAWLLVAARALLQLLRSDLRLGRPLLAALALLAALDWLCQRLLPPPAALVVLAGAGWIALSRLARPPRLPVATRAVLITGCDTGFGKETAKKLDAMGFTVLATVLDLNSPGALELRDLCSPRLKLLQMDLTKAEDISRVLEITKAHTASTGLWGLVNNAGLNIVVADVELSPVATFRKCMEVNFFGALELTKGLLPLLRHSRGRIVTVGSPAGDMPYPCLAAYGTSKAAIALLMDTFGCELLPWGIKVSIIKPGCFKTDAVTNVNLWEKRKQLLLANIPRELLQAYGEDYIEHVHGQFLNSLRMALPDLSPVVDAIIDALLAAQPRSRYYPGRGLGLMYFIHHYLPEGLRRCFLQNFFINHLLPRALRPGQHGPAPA
In short: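 Scintillation proximity assay using microsomes containing mouse 11β-HSD2. IC50 is averaged over at least two independent experiments, with at least two replicates per concentration.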

[7] = species: Mus musculus; assay: Selectivity ratio of IC50 for mouse 11beta-HSD2 to IC50 for mouse 11beta-HSD1; in short: as §1
[8] = target: 11-beta-hydroxysteroid dehydrogenase 1 (Rattus norvegicus, UniProt P16232); assay: Inhibition of rat 11beta-HSD1
[9] = target: T2, 11-beta-hydroxysteroid dehydrogenase 1; assay: Inhibition of human 11beta-HSD1
In short: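 Scintillation proximity assay on microsomes from HEK-293 cells stably transfected with human 11β-HSD1. Microsomes were incubated with NADPH and [3H]cortisone. The [3H]cortisol formed was captured by a monoclonal antibody on protein A-coated SPA beads. Compounds were first screened at […]; those giving over 50% inhibition went on to full IC50 determination. Each value comes from at least two independent experiments, with duplicates or more at each concentration.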

T2 sequence (P28845 whole entry): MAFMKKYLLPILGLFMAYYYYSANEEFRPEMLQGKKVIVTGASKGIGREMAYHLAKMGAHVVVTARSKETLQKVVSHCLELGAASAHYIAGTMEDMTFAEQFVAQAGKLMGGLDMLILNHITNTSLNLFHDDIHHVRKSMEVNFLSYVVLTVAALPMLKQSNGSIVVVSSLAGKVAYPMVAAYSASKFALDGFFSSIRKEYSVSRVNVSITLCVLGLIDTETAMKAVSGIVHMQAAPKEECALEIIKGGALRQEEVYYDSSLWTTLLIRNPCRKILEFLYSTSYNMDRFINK
Sequence of 11-beta-hydroxysteroid dehydrogenase 1 (Mus musculus, UniProt P50172) (P50172 whole entry): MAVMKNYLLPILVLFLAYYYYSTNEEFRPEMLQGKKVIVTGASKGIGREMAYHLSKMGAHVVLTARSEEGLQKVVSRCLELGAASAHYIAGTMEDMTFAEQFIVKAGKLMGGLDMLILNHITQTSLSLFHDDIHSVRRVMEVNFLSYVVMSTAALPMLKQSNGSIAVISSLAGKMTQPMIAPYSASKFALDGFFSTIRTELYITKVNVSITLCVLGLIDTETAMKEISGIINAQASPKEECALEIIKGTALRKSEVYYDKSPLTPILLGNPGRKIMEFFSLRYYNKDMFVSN
Sequence of 11-beta-hydroxysteroid dehydrogenase 1 (Mus musculus) (P50172 whole entry, looked up): as the sequence (P50172 whole entry) above
Sequence of 11-beta-hydroxysteroid dehydrogenase 1 (Rattus norvegicus, UniProt P16232) (P16232 whole entry): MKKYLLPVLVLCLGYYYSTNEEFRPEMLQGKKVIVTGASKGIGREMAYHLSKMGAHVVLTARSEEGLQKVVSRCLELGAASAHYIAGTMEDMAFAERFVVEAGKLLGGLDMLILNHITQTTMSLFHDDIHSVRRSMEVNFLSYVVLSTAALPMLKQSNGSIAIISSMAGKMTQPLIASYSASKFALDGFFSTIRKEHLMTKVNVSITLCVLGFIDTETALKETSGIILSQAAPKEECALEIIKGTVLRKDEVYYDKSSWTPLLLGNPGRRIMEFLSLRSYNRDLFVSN

**Q.** How did the inhibition [1] turn out when `C=C1[C@H]2C[C@H](O)[C@H]3[C@]4(C)CCC[C@@](C)(NC(=O)NC56CC7CC(CC(C7)C5)C6)[C@H]4CC[C@]3(C2)[C@@H]1O` was run?
**A.** 20.8%

**Q.** What about the IC50 [2] of the same compound?
**A.** 0.7 µM

**Q.** And the Ratio IC50 [3]?
**A.** 1.7

**Q.** And the IC50 [4]?
**A.** 0.404 µM

**Q.** What about the IC50 [5] of the same compound?
**A.** > 1 µM

**Q.** What does the source list for `C=C1C[C@@]23CC[C@H]4[C@@](C)(CCC[C@@]4(C)NC(=O)Nc4ccc(F)cc4)[C@@H]2CC[C@H]1C3`?
**A.** inhibition [1]: 25.9%; IC50 [2]: > 100 µM; Ratio IC50 [3]: > 302; IC50 [4]: 0.331 µM; IC50 [5]: > 1 µM

**Q.** For `C=C1[C@H]2C[C@H](O)[C@H]3[C@]4(C)CCC[C@@](C)(NC(=O)Nc5ccc(F)cc5)[C@H]4CC[C@]3(C2)[C@@H]1O`, which inhibition [1] is on record?
**A.** 7.92%

**Q.** And the IC50 [2]?
**A.** > 100 µM

**Q.** And the Ratio IC50 [3]?
**A.** > 402

**Q.** What about the IC50 [4] of the same compound?
**A.** 0.249 µM

**Q.** What about the IC50 [5] of the same compound?
**A.** > 1 µM

**Q.** Which IC50 [2] does the source give for `C[C@@]12CCC[C@@](C)(C(=O)O)[C@H]1CC[C@@]13C[C@H](CC[C@H]12)[C@@](O)(CO)C3` here?
**A.** > 1000 µM

**Q.** What about the Ratio IC50 [3] of the same compound?
**A.** > 809

**Q.** And the IC50 [4]?
**A.** 1.24 µM

**Q.** What about the IC50 [5] of the same compound?
**A.** 3.22 µM

**Q.** What about the IC50 [6] of the same compound?
**A.** > 1000 µM

**Q.** What about the Ratio IC50 [7] of the same compound?
**A.** > 311

**Q.** For `C=C1[C@H]2CC[C@H]3[C@]4(C)CCC[C@@](C)(C(=O)O)[C@H]4CC[C@]3(C2)[C@H]1O`, which inhibition [1] is on record?
**A.** 55.5%

**Q.** What about the IC50 [4] of the same compound?
**A.** > 1 µM

**Q.** What about the IC50 [5] of the same compound?
**A.** 0.259 µM

**Q.** What about the IC50 [6] of the same compound?
**A.** > 100 µM

**Q.** And the Ratio IC50 [7]?
**A.** > 387

**Q.** With `C=C1C[C@@]23CC[C@H]4[C@@](C)(CCC[C@@]4(C)C(=O)O)[C@@H]2CC[C@@H]1C3` [KAURENOIC ACID] as the compound, how does the inhibition [1] read?
**A.** 82.4%

**Q.** And the IC50 [5]?
**A.** 0.357 µM

**Q.** And the IC50 [6]?
**A.** 500 µM

**Q.** What about the Ratio IC50 [7] of the same compound?
**A.** 1400

**Q.** What does the source list for `C[C@@]1(CO)CCC[C@]2(C)[C@@H]1CC[C@@]13C[C@H](CC[C@H]12)[C@@](O)(CO)C3`?
**A.** IC50 [2]: > 1000 µM; Ratio IC50 [3]: > 1100; IC50 [4]: 0.91 µM; IC50 [5]: 2.81 µM; IC50 [6]: > 1000 µM; Ratio IC50 [7]: > 357

**Q.** Which results are given for `C=C1[C@H]2C[C@H](OC(=S)SC)[C@H]3[C@]4(C)CCC[C@@](C)(C(=O)O)[C@H]4CC[C@]3(C2)[C@@H]1O`?
**A.** inhibition [1]: 11.1%; IC50 [2]: > 100 µM; Ratio IC50 [3]: > 130; IC50 [4]: 0.771 µM; IC50 [5]: > 1 µM

**Q.** For `C=C1C[C@@]23CC[C@@H]4[C@](C)(CO)CCC[C@@]4(C)[C@@H]2CC[C@H]1C3`, which inhibition [1] is on record?
**A.** 20.4%

**Q.** And the IC50 [2]?
**A.** 10 µM

**Q.** What about the Ratio IC50 [3] of the same compound?
**A.** 7

**Q.** And the IC50 [4]?
**A.** 1.42 µM

**Q.** What about the IC50 [5] of the same compound?
**A.** 1.55 µM

**Q.** What about the IC50 [6] of the same compound?
**A.** > 1000 µM

**Q.** And the Ratio IC50 [7]?
**A.** > 640

**Q.** `C=C1C[C@@]23CC[C@H]4[C@@](C)(CCC[C@@]4(C)NC(=O)NC45CC6CC(CC(C6)C4)C5)[C@@H]2CC[C@H]1C3` was tested. Which inhibition [1] did it give?
**A.** 18.2%

**Q.** And the IC50 [2]?
**A.** > 100 µM

**Q.** And the Ratio IC50 [3]?
**A.** > 246

**Q.** And the IC50 [4]?
**A.** 0.407 µM

**Q.** What about the IC50 [5] of the same compound?
**A.** > 1 µM

**Q.** `C=C1[C@H]2C[C@H](O)[C@H]3[C@]4(C)CCC[C@@](C)(NC(=O)NC5CCCCC5)[C@H]4CC[C@]3(C2)[C@@H]1O` was tested. Which inhibition [1] did it give?
**A.** 16.3%

**Q.** And the IC50 [2]?
**A.** > 100 µM

**Q.** What about the Ratio IC50 [3] of the same compound?
**A.** > 605

**Q.** And the IC50 [4]?
**A.** 0.165 µM

**Q.** And the IC50 [5]?
**A.** > 1 µM

**Q.** `C[C@@H]1CC(n2c(=O)[nH]c3ccccc32)C[C@@H](C)N1C(=O)c1cc(Cl)c(N)c(Cl)c1` (stereo not given in full) was tested. Which IC50 [8] did it give?
**A.** 0.039 µM

**Q.** And the IC50 [9]?
**A.** 0.022 µM

**Q.** With `C=C1[C@H]2C[C@H](O)[C@H]3[C@]4(C)CCC[C@@](C)(NC(=O)Nc5ccccc5)[C@H]4CC[C@]3(C2)[C@@H]1O` as the compound, how does the inhibition [1] read?
**A.** 24.4%

**Q.** And the IC50 [2]?
**A.** > 1000 µM

**Q.** What about the Ratio IC50 [3] of the same compound?
**A.** > 10600

**Q.** And the IC50 [4]?
**A.** 0.0094 µM

**Q.** And the IC50 [5]?
**A.** > 1 µM

**Q.** Which inhibition [1] does the source give for `C=C1[C@H]2C[C@H](O)[C@H]3[C@]4(C)CCC[C@@](C)(NC(=O)Nc5cccc6ccccc56)[C@H]4CC[C@]3(C2)[C@@H]1O` here?
**A.** 52.2%

**Q.** What about the IC50 [2] of the same compound?
**A.** 1.6 µM

**Q.** And the Ratio IC50 [3]?
**A.** 6.2

**Q.** And the IC50 [4]?
**A.** 0.266 µM

**Q.** What about the IC50 [5] of the same compound?
**A.** > 1 µM

**Q.** What does the source list for `C=C1[C@H]2C[C@H](OC(C)=O)[C@H]3[C@]4(C)CCC[C@@](C)(C(=O)O)[C@H]4CC[C@]3(C2)[C@@H]1O`?
**A.** inhibition [1]: 12.4%; IC50 [2]: 229 µM; Ratio IC50 [3]: 1970; IC50 [4]: 0.116 µM; IC50 [5]: > 1 µM
